Our source for the IC50, MIC and CC50 values is ChEMBL document CHEMBL1146867, “Novel antibacterial class: a series of tetracyclic derivatives” (J Med Chem, 2006).

Holding throughout (assay type): functional
The subject of assay [1] is Streptococcus pneumoniae. The assay is described as follows: Inhibition on Streptococcus pneumoniae translation by uncoupled translation assay. Summed up: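 The assay was cell-free and translation-only (uncoupled), using S. pneumoniae material. Dried test compound was mixed with S30 extract, luciferase-encoding mRNA and a complete amino acid mix. The mix was incubated to allow translation, and the reaction was stopped with kanamycin. Luciferin reagent was then added, and read-out was by flash luminescence. Results are given as IC50.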

For assay [2], the system named is Streptococcus pneumoniae. Description: Antibacterial activity against quinolone-resistant Streptococcus pneumoniae ATCC 7257. An outline of the steps:
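MIC by broth microdilution following National Committee for Clinical Laboratory Standards methods for dilution susceptibility testing of aerobically growing bacteria, against the quinolone-resistant S. pneumoniae strain 7257.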

Assay [3] has as its system Streptococcus pneumoniae. Description: Antibacterial activity against quinolone-susceptible Streptococcus pneumoniae ATCC 6303. An outline of the steps:
(§1)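 MICs were determined by broth microdilution following the National Committee for Clinical Laboratory Standards method for aerobically growing bacteria.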

In a further assay the test system is Haemophilus influenzae. Description: Antibacterial activity against quinolone-susceptible Haemophilus influenzae 1435. Summed up: as §1
A further assay deals with JIYOYE. Description: Cytotoxicity against human B cells by Jijoye assay. The settings on record: read-out: LD50 (the source's name).
For assay [4], the system named is Streptococcus pneumoniae. Description: Inhibition on Streptococcus pneumoniae translation by transcription/translation coupled assay.

Converted amounts (≈) assume the structure as drawn. Where only a bound is given, the exact number is not on record here.

Consider `C=CC[C@@H]1Oc2cc3c(O)c(C(=O)O)cnc3nc2N2CCC[C@@H]12`, for which the IC50 in the assay with Streptococcus pneumoniae [1] amounted to 47 µM. The MIC against Streptococcus pneumoniae [2] was 8 µg/mL (≈ 24.4 µM); against Streptococcus pneumoniae [3], more than 64 µg/mL; against Haemophilus influenzae, 64 µg/mL (≈ 196 µM). Also, the CC50 with JIYOYE was more than 100 µg/mL.

As to `CC(C)(C)n1cc(C(=O)O)c(=O)c2cc3c(nc21)N1CCC[C@H]1C(=O)N3`, in the assay with Streptococcus pneumoniae [1], the IC50 is more than 200 µM. Also, the results for the MIC against Streptococcus pneumoniae [2], against Streptococcus pneumoniae [3] and against Haemophilus influenzae were more than 64 µg/mL, more than 64 µg/mL and more than 32 µg/mL, respectively. For the same compound, the CC50 with JIYOYE was more than 100 µg/mL.

Compound `O=C(O)c1cnc2nc3c(cc2c1O)OC[C@@H]1C[C@@H](O)CN31` had an IC50 in the assay with Streptococcus pneumoniae [1] of 6.9 µM. Besides, the MIC was 16 µg/mL (≈ 52.8 µM) in the assay on Streptococcus pneumoniae [2], 64 µg/mL (≈ 211 µM) in the assay on Streptococcus pneumoniae [3] and 16 µg/mL (≈ 52.8 µM) in the assay with Haemophilus influenzae. Moreover, the CC50 with JIYOYE was more than 100 µg/mL.

Take `O=C(O)c1cnc2nc3c(cc2c1O)OCCN3`: the IC50 with Streptococcus pneumoniae [1] turned out to be 100 µM. The MIC in the assay on Streptococcus pneumoniae [2] is more than 64 µg/mL; in the assay with Streptococcus pneumoniae [3] it was more than 64 µg/mL; in the assay with Haemophilus influenzae, 32 µg/mL (≈ 129 µM). For the same compound, in the assay with JIYOYE, the CC50 was more than 100 µg/mL.

Turning to `O=C(O)c1cnc2nc3c(cc2c1O)OC[C@@H]1CCN31`, the IC50 in the assay on Streptococcus pneumoniae [1] came to 7.5 µM. For the same compound, the figures for the MIC in the assay on Streptococcus pneumoniae [2], in the assay on Streptococcus pneumoniae [3] and against Haemophilus influenzae were 2 µg/mL (≈ 7.32 µM), 16 µg/mL (≈ 58.6 µM) and 8 µg/mL (≈ 29.3 µM), respectively. Moreover, in the assay on JIYOYE, the CC50 was more than 100 µg/mL.

Compound `C[C@@H]1Oc2cc3c(O)c(C(=O)O)cnc3nc2N2CCC[C@@H]12` showed an IC50 with Streptococcus pneumoniae [1] of 8.7 µM. Moreover, the values for the MIC in the assay with Streptococcus pneumoniae [2], in the assay on Streptococcus pneumoniae [3] and in the assay with Haemophilus influenzae were 4 µg/mL (≈ 13.3 µM), 8 µg/mL (≈ 26.6 µM) and 32 µg/mL (≈ 106 µM), respectively. The CC50 in the assay on JIYOYE is more than 100 µg/mL.

`O=C(O)c1cnc2nc3c(cc2c1O)OCC1CCCCN31` (stereo unspecified) registered an IC50 in the assay with Streptococcus pneumoniae [1] of 63 µM. The MIC against Streptococcus pneumoniae [2] is 16 µg/mL (≈ 53.1 µM); against Streptococcus pneumoniae [3], more than 64 µg/mL; in the assay with Haemophilus influenzae, 8 µg/mL (≈ 26.6 µM). In the assay with JIYOYE, the CC50 is more than 100 µg/mL.

For `C=CCC12CCCN1c1nc3ncc(C(=O)O)c(O)c3cc1OC2` (stereo unspecified), the IC50 with Streptococcus pneumoniae [1] is more than 300 µM. In addition, the MIC against Streptococcus pneumoniae [2], against Streptococcus pneumoniae [3] and against Haemophilus influenzae was more than 64 µg/mL throughout. The CC50 with JIYOYE is more than 100 µg/mL.

In the assay with Streptococcus pneumoniae [1], `CN1C[C@@H]2CCCN2c2nc3ncc(C(=O)O)c(O)c3cc21` gave a concentration for half-maximal inhibition (IC50) of 0.89 µM. Also, the MIC in the assay on Streptococcus pneumoniae [2] was 2 µg/mL (≈ 6.66 µM); against Streptococcus pneumoniae [3], 8 µg/mL (≈ 26.6 µM); in the assay with Haemophilus influenzae, 8 µg/mL (≈ 26.6 µM). Also, the CC50 with JIYOYE is more than 100 µg/mL.

Consider `O=C(O)c1cnc2nc3c(cc2c1O)OC[C@@H]1CCCN31`, for which the IC50 in the assay on Streptococcus pneumoniae [1] stood at 5.2 µM. The values for the MIC in the assay with Streptococcus pneumoniae [2], with Streptococcus pneumoniae [3] and in the assay on Haemophilus influenzae were 1 µg/mL (≈ 3.48 µM), 4 µg/mL (≈ 13.9 µM) and 2 µg/mL (≈ 6.96 µM), respectively. The CC50 with JIYOYE was more than 100 µg/mL.

As to `CN1CCOc2cc3c(O)c(C(=O)O)cnc3nc21`, the IC50 with Streptococcus pneumoniae [1] came out at 70 µM. The MIC is 32 µg/mL (≈ 122 µM) against Streptococcus pneumoniae [2], more than 64 µg/mL in the assay with Streptococcus pneumoniae [3] and 32 µg/mL (≈ 122 µM) with Haemophilus influenzae. In the assay on JIYOYE, the CC50 is more than 100 µg/mL.

`O=C(O)c1cnc2cc(N3CCNCC3)c(F)cc2c1O` had an IC50 with Streptococcus pneumoniae [1] of 141 µM. For the same compound, the MIC with Streptococcus pneumoniae [2] and against Streptococcus pneumoniae [3] was more than 64 µg/mL in each case.

`O=C(O)c1cnc2nc3c(cc2c1O)NC(=O)[C@@H]1CCCN31`: it took 22 µM to reach half-maximal inhibition in the assay on Streptococcus pneumoniae [1] (IC50). Besides, the MIC in the assay with Streptococcus pneumoniae [2], in the assay with Streptococcus pneumoniae [3] and against Haemophilus influenzae was more than 64 µg/mL in each case. The CC50 in the assay on JIYOYE was more than 100 µg/mL.

Compound `CC12CCCN1c1nc3ncc(C(=O)O)c(O)c3cc1OC2` (stereo unspecified) registered an IC50 with Streptococcus pneumoniae [1] of 107 µM. Also, the MIC was 32 µg/mL (≈ 106 µM) with Streptococcus pneumoniae [2], more than 64 µg/mL in the assay with Streptococcus pneumoniae [3] and 32 µg/mL (≈ 106 µM) in the assay with Haemophilus influenzae. For the same compound, the CC50 in the assay on JIYOYE is more than 100 µg/mL.

In the assay on Streptococcus pneumoniae [1], `CC(=O)N1C[C@@H]2CCCN2c2nc3ncc(C(=O)O)c(O)c3cc21` came in with an IC50 of 7 µM. Besides, the MIC was 16 µg/mL (≈ 48.7 µM) against Streptococcus pneumoniae [3] and 4 µg/mL (≈ 12.2 µM) in the assay on Haemophilus influenzae.

In turn, `O=C(O)c1cn(C2CC2)c2nc3c(cc2c1=O)OC[C@@H]1CCCN31` gave an IC50 in the assay with Streptococcus pneumoniae [1] of more than 100 µM. Besides, the MIC in the assay with Streptococcus pneumoniae [2] is 8 µg/mL (≈ 24.4 µM); in the assay on Streptococcus pneumoniae [3], more than 64 µg/mL.

Take `O=C(O)c1cnc2nc(N3CCC[C@@H]3CO)c(F)cc2c1O`: the midpoint of inhibition in the assay with Streptococcus pneumoniae [4], the IC50, lay at 75 µM. In addition, the MIC in the assay on Streptococcus pneumoniae [2], against Streptococcus pneumoniae [3] and in the assay on Haemophilus influenzae was more than 64 µg/mL each time. The CC50 in the assay with JIYOYE was more than 100 µg/mL.

With `O=C(O)c1cnc2nc(N3CCCC3)c(F)cc2c1O`, the MIC in the assay on Streptococcus pneumoniae [2] is 4 µg/mL (≈ 14.4 µM); against Streptococcus pneumoniae [3] it was 16 µg/mL (≈ 57.7 µM); in the assay on Haemophilus influenzae it was less than 1 µg/mL. In addition, the CC50 with JIYOYE was more than 100 µg/mL.

With `C=CC[C@H]1Oc2cc3c(O)c(C(=O)O)cnc3nc2N2CCC[C@@H]12`, in the assay on Streptococcus pneumoniae [1], the IC50 is more than 300 µM. Also, the MIC in the assay on Streptococcus pneumoniae [2], against Streptococcus pneumoniae [3] and against Haemophilus influenzae was more than 64 µg/mL each time. The CC50 with JIYOYE is more than 100 µg/mL.

In the assay with Streptococcus pneumoniae [1], `O=C(O)c1cnc2nc3c(cc2c1O)NC[C@@H]1CCCN31` came in with an IC50 of 10 µM. Further, the results for the MIC in the assay on Streptococcus pneumoniae [2], against Streptococcus pneumoniae [3] and in the assay with Haemophilus influenzae were 8 µg/mL (≈ 27.9 µM), 16 µg/mL (≈ 55.9 µM) and 8 µg/mL (≈ 27.9 µM), respectively. For the same compound, the CC50 in the assay with JIYOYE is 18 µg/mL (≈ 62.9 µM).

Turning to `CCN1CCOc2cc3c(O)c(C(=O)O)cnc3nc21`, the IC50 in the assay with Streptococcus pneumoniae [1] was found to be 84 µM. The MIC in the assay on Streptococcus pneumoniae [2] is 32 µg/mL (≈ 116 µM); against Streptococcus pneumoniae [3] it was more than 64 µg/mL; in the assay on Haemophilus influenzae, 64 µg/mL (≈ 233 µM). Also, in the assay with JIYOYE, the CC50 was more than 100 µg/mL.

With `O=C(O)c1cnc2nc3c(cc2c1O)N(c1ccccc1)C[C@@H]1CCCN31`, the IC50 in the assay on Streptococcus pneumoniae [1] was found to be 64 µM. Also, the MIC against Streptococcus pneumoniae [2], with Streptococcus pneumoniae [3] and against Haemophilus influenzae was more than 64 µg/mL throughout. In the assay on JIYOYE, the CC50 was more than 100 µg/mL.

Compound `COc1ccc(Cn2cc(C(=O)O)c(=O)c3cc4c(nc32)N2CCC[C@H]2CO4)c(OC)c1` gave an IC50 with Streptococcus pneumoniae [1] of 57 µM. Besides, the MIC against Streptococcus pneumoniae [2] was 32 µg/mL (≈ 73.2 µM); in the assay with Streptococcus pneumoniae [3], more than 64 µg/mL; with Haemophilus influenzae, more than 64 µg/mL. In addition, the CC50 in the assay with JIYOYE was 12 µg/mL (≈ 27.4 µM).

For the compound `O=C(O)c1cnc2nc3c(cc2c1O)OC[C@H]1CCCN31`, the IC50 with Streptococcus pneumoniae [1] worked out at 10.5 µM. The MIC is 1 µg/mL (≈ 3.48 µM) with Streptococcus pneumoniae [2], 8 µg/mL (≈ 27.8 µM) in the assay with Streptococcus pneumoniae [3] and 4 µg/mL (≈ 13.9 µM) against Haemophilus influenzae. In addition, the CC50 in the assay with JIYOYE was more than 100 µg/mL.

Turning to `COc1ccc(Cn2cc(C(=O)O)c(=O)c3cc4c(nc32)N2CCC[C@@H]2CO4)c(OC)c1`, the IC50 with Streptococcus pneumoniae [1] was found to be 229 µM. Also, the MIC against Streptococcus pneumoniae [2] is 16 µg/mL (≈ 36.6 µM); against Streptococcus pneumoniae [3], more than 64 µg/mL; against Haemophilus influenzae, more than 64 µg/mL. Besides, the CC50 in the assay with JIYOYE was 6 µg/mL (≈ 13.7 µM).

`N[C@H]1C[C@H]2COc3cc4c(O)c(C(=O)O)cnc4nc3N2C1` registered an IC50 with Streptococcus pneumoniae [1] of 2.7 µM. The MIC in the assay with Streptococcus pneumoniae [2], with Streptococcus pneumoniae [3] and with Haemophilus influenzae was more than 64 µg/mL in each case. Further, in the assay on JIYOYE, the CC50 was more than 100 µg/mL.

`C[C@H]1Oc2cc3c(O)c(C(=O)O)cnc3nc2N2CCCC12` (single isomer, unassigned) registered an IC50 in the assay on Streptococcus pneumoniae [1] of 125 µM. Also, the MIC against Streptococcus pneumoniae [2] amounted to 32 µg/mL (≈ 106 µM); in the assay on Streptococcus pneumoniae [3], 64 µg/mL (≈ 212 µM); in the assay on Haemophilus influenzae, 64 µg/mL (≈ 212 µM). Besides, the CC50 with JIYOYE was more than 100 µg/mL.

Take `O=C(O)c1cn(C2CC2)c2cc(N3CCNCC3)c(F)cc2c1=O` [CIPROFLOXACIN]: half-maximal inhibition in the assay with Streptococcus pneumoniae [1] (IC50) was put at 200 µM. In addition, the MIC was 16 µg/mL (≈ 48.3 µM) in the assay with Streptococcus pneumoniae [2] and 2 µg/mL (≈ 6.04 µM) against Streptococcus pneumoniae [3].

By IC50 is commonly meant the concentration that inhibits the measured activity by half. A high value points to weaker potency in that assay.
